Where two headings read alike, the source gives them in different places.
Key:
[1] = test system: HIV-1 vector with IN mutant G140S/Q148H; assay: Single-round infection assay, IN mutant G140S/Q148H; assay type: cell-based; details: Human immunodeficiency virus 1, read-out: EC50 G140S/Q148H
Procedure, shortened: (§1)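 293 cells were co-transfected by calcium phosphate with pNLNgoMIVR–ΔLUC (16 μg; WT or IN mutant) plus pHCMV-g (4 μg) and washed ~6 h later. Supernatant was harvested 48 h later, clarified, filtered and diluted. HOS cells (4000/well) were pretreated 3 h at 37 °C with test compound (11 dilutions, 5 μM–0.0001 μM), then infected for 48 h. Luciferase was read and EC50 fitted by nonlinear regression.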

[2] = test system: human osteosarcoma (HOS) cells; assay: Cellular cytotoxicity; assay type: cell-based; details: 50% reduction in the level of ATP in HOS cells, 48 h
Procedure, shortened: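 HOS cells grown in DMEM with 5% FBS, 5% newborn calf serum and penicillin/streptomycin, then seeded at 4000 cells/well the day before the assay. Test compound was added over 250 μM to 0.05 μM and cells were held at 37 °C for 48 h. ATP luminescence reagent was read after 20 min at room temperature. CC50 came from a nonlinear regression fit.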

[3] = test system: HIV-1 vector with IN mutant N155H; assay: Single-round infection assay, IN mutant N155H; assay type: cell-based; details: Human immunodeficiency virus 1, read-out: EC50 N155H
Procedure, shortened: as §1

[4] = test system: HIV-1 vector with wild-type (WT) IN; assay: Single-round infection assay, viral construct with WT IN; assay type: cell-based; details: read-out: EC50 WT, single-round HIV-1 vector, HOS cells
Procedure, shortened: as §1

[5] = test system: HIV-1 vector with IN mutant R263K; assay: Single-round infection assay, IN mutant R263K; assay type: cell-based; details: read-out: EC50 R263K, single-round HIV-1 vector
Procedure, shortened: as §1

[6] = test system: HIV-1 vector with IN mutant G118R; assay: Single-round infection assay, IN mutant G118R; assay type: cell-based; details: for resistance / loss of potency against G118R mutant: our single-round infection assays
Procedure, shortened: as §1

[7] = test system: HIV-1 vector with IN mutant S230N; assay: Single-round infection assay, IN mutant S230N; assay type: cell-based; details: read-out: EC50 S230N, single-round HIV-1 vector
Procedure, shortened: as §1

[8] = test system: HIV-1 vector with wild-type (WT) IN; details: read-out: EC50 WT, single-round HIV-1 vector, previously reported ref 46; cited from earlier work
[9] = test system: HIV-1 vector with IN mutant E138K/G140C/Q148R; assay: Single-round infection assay, IN mutant E138K/G140C/Q148R; assay type: cell-based; details: Human immunodeficiency virus 1, read-out: EC50 E138K/G140C/Q148R
Procedure, shortened: (§2)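 Vector carrying the mutant IN was made by calcium phosphate co-transfection of 293 cells with pNLNgoMIVR–ΔLUC (16 μg) and pHCMV-g (4 μg); supernatant was collected 48 h after washing. HOS cells were exposed 3 h at 37 °C to test compound (11 dilutions, 5 μM–0.0001 μM), then infected for 48 h. Luciferase luminescence gave EC50 by nonlinear regression; n = 4 independent experiments, each in triplicate.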

[10] = test system: HIV-1 vector with IN mutant E138A/G140S/Q148H; assay: Single-round infection assay, IN mutant E138A/G140S/Q148H; assay type: cell-based; details: Human immunodeficiency virus 1, read-out: EC50 E138A/G140S/Q148H
Procedure, shortened: as §2

[11] = test system: HIV-1 vector with IN mutant G140A/Q148K; assay: Single-round infection assay, IN mutant G140A/Q148K; assay type: cell-based; details: Human immunodeficiency virus 1, read-out: EC50 G140A/Q148K
Procedure, shortened: as §2

[12] = biological target: Sso7d IN (HIV-1 integrase) (UniProt P12497+P39476); assay: In vitro IN strand transfer assay; assay type: biochemical
[13] = test system: HIV-1 vector with IN mutant G140S/Q148R; assay: Single-round infection assay, IN mutant G140S/Q148R; assay type: cell-based; details: Human immunodeficiency virus 1, read-out: EC50 G140S/Q148R
Procedure, shortened: as §2

[14] = test system: HIV-1 vector with IN mutant T97A/G140S/Q148H; assay: Single-round infection assay, IN mutant T97A/G140S/Q148H; assay type: cell-based; details: Human immunodeficiency virus 1, read-out: EC50 T97A/G140S/Q148H
Procedure, shortened: as §2

[15] = test system: HIV-1 vector with IN mutant E138K/G140S/Q148H; assay: Single-round infection assay, IN mutant E138K/G140S/Q148H; assay type: cell-based; details: Human immunodeficiency virus 1, read-out: EC50 E138K/G140S/Q148H
Procedure, shortened: as §2

[16] = test system: HIV-1 vector with IN mutant L74M/G140C/Q148R; assay: Single-round infection assay, IN mutant L74M/G140C/Q148R; assay type: cell-based; details: Human immunodeficiency virus 1, read-out: EC50 L74M/G140C/Q148R
Procedure, shortened: as §2

[17] = test system: HIV-1 vector with IN mutant E138K/G140A/Q148K; assay: Single-round infection assay, IN mutant E138K/G140A/Q148K; assay type: cell-based; details: Human immunodeficiency virus 1, read-out: EC50 E138K/G140A/Q148K
Procedure, shortened: as §2

[18] = test system: HIV-1 vector with IN mutant E138K/Q148K; assay: Single-round infection assay, IN mutant E138K/Q148K; assay type: cell-based; details: Human immunodeficiency virus 1, read-out: EC50 E138K/Q148K
Procedure, shortened: as §2

[19] = test system: HIV-1 vector with IN mutant R263K; details: single-round infection assays; cited from earlier work
[20] = test system: HIV-1 vector with IN mutant G118R; details: single-round infection assays; cited from earlier work
[21] = test system: HIV-1 vector with IN mutant G140S/Q148H; details: single-round infection assays; cited from earlier work

| Compound | EC50 [1] [nM] | EC50 [3] [nM] | EC50 [8] [nM] | resistance / loss of potency against G118R mutant [6] [×] | also measured |
| --- | --- | --- | --- | --- | --- |
| O=C(NCc1ccc(F)cc1F)c1cn2cc[nH]c(=O)c2c(O)c1=O [6a] | > 5000 | 457 ± 21 | – | – | CC50 [2]: 150000 ± 19900 nM |
| COCC(C)n1ccn2cc(C(=O)NCc3ccc(F)cc3F)c(=O)c(O)c2c1=O (centres unmarked) [6k] | 34.1 ± 5.4 | 5 ± 0.7 | – | – | – |
| COC(Cn1ccn2cc(C(=O)NCc3ccc(F)cc3F)c(=O)c(O)c2c1=O)OC [6l] | 1150 ± 114 | 27.7 ± 2.7 | – | – | – |
| CC(C)=CCC/C(C)=C/Cn1ccn2cc(C(=O)NCc3ccc(F)cc3F)c(=O)c(O)c2c1=O [6m] | 365 ± 43.3 | 81.6 ± 7.6 | – | – | EC50 [4]: 38.9 ± 6.7 nM |
| O=C(NCc1ccc(F)cc1F)c1cn2c(c(O)c1=O)C(=O)NCC2 [7a] | > 5000 | – | – | – | EC50 [5]: 148 ± 36.5 nM |
| COC(CN1CCn2cc(C(=O)NCc3ccc(F)cc3F)c(=O)c(O)c2C1=O)OC [7l] | 394 ± 39 | 6.3 ± 0.7 | – | – | EC50 ([6]; read-out: EC50 G118R, single-round HIV-1 vector, IN G118R): 36.4 ± 1.3 nM |
| CC(C)CCCC(C)CCN1CCn2cc(C(=O)NCc3ccc(F)cc3F)c(=O)c(O)c2C1=O (centres unmarked) [7m] | 109 ± 20.5 | 25.6 ± 4.2 | – | – | EC50 [4]: 21.4 ± 2.5 nM; EC50 [7]: 41.8 ± 4.2 nM |
| O=C(NCc1c(F)cc(F)cc1F)c1cn2c(c(O)c1=O)C(=O)N1[C@H]3CC[C@H](C3)O[C@@H]1C2 [BIC, bictegravir] | – | – | 2.4 ± 0.4 | 4 | – |
| C[C@H]1CO[C@@H]2Cn3cc(C(=O)NCc4ccc(F)cc4F)c(=O)c(O)c3C(=O)N12 [CAB, cabotegravir] | – | – | 1.8 ± 0.5 | 17 | EC50 [9]: 134.2 ± 0.3 nM; EC50 [10]: 70.2 ± 9 nM; EC50 [11]: 393 ± 51.1 nM; IC50 [12]: 381 nM; EC50 [13]: 415 ± 14.5 nM; EC50 [14]: 43.7 ± 4.2 nM; EC50 [15]: 93 ± 6.1 nM; EC50 [16]: 220 ± 41.2 nM; EC50 [17]: 610 ± 8.6 nM; EC50 [18]: 772 ± 72.2 nM |
| C[C@@H]1CCO[C@H]2Cn3cc(C(=O)NCc4ccc(F)cc4F)c(=O)c(O)c3C(=O)N12 [DTG, dolutegravir] | – | – | 2.6 ± 0.3 | 9 | reduction in susceptibility relative to WT, R263K [19]: 2 fold; reduction in susceptibility relative to WT, G118R [20]: > 5 fold; reduction in susceptibility relative to WT, G140S/Q148H [21]: 2 fold |

Reference: publication PMC10928719 (ACS Infectious Diseases, 2024)
